From ChEMBL document CHEMBL3616442, “Unconventional Knoevenagel-type indoles: Synthesis and cell-based studies for the identification of pro-apoptotic agents” (Eur J Med Chem, 2015)

Key:
MT4 = test: Antiproliferative activity against human MT4 cells after 96 hrs by MTT assay; format: functional, cell-based; details: MT4, 96 h
Summary of the method: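 Exponentially growing MT-4 cells (CD4+ human T-cells carrying integrated HTLV-1 genome), seeded at 1×10^5 cells/mL in RPMI-1640 with 10% FCS and antibiotics. Serial dilutions of compound (DMSO stock 100 mM, diluted in medium), 37 °C, 5% CO₂, 96 h. Viability read by MTT. 50% inhibition versus untreated controls by linear regression. Mean ± SD of three independent determinations.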

HL-60(TB) = test: Growth inhibition of human HL-60(TB) cells after 48 hrs by sulforhodamine B assay; format: functional; details: HL-60, 48 h
Summary of the method: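 NCI 60-cell-line screen, HL-60(TB) included. Compound given at five 10-fold dilutions from 10^-4 to 10^-8 M. Cells exposed for the last 48 h of a 72 h incubation. Growth or viability estimated by sulforhodamine B protein assay. GI50 is the concentration giving 50% growth inhibition. Values outside the tested range are reported as greater or less than the highest or lowest concentration.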

K562 = test: Growth inhibition of human K562 cells after 48 hrs by sulforhodamine B assay; format: functional; details: K562, 48 h
Summary of the method: (§1)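 NCI 60-cell-line screen. Compounds tested at five 10-fold dilutions from 10^-4 to 10^-8 M. Cells exposed for the last 48 h of a 72 h incubation, growth estimated by sulforhodamine B protein assay. GI50 is the concentration giving 50% growth inhibition. Values beyond the tested range are expressed as greater or lesser than the extreme concentration.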

[1] = Growth inhibition of human RPMI8226 cells after 48 hrs by sulforhodamine B assay; format: functional; details: RPMI-8226, 48 h
SR = test: Growth inhibition of human SR cells after 48 hrs by sulforhodamine B assay; format: functional
A549 = test: Growth inhibition of human A549 cells after 48 hrs by sulforhodamine B assay; format: functional; details: A549, 48 h; summary of the method: as §1
[2] = Growth inhibition of human EKVX cells after 48 hrs by sulforhodamine B assay; format: functional; summary of the method: as §1
[3] = Growth inhibition of human HOP92 cells after 48 hrs by sulforhodamine B assay; format: functional; details: HOP-92, 48 h; summary of the method: as §1
NCI-H23 = test: Growth inhibition of human NCI-H23 cells after 48 hrs by sulforhodamine B assay; format: functional; details: NCI-H23, 48 h; summary of the method: as §1
NCI-H460 = test: Growth inhibition of human NCI-H460 cells after 48 hrs by sulforhodamine B assay; format: functional; details: NCI-H460, 48 h; summary of the method: as §1
NCI-H522 = test: Growth inhibition of human NCI-H522 cells after 48 hrs by sulforhodamine B assay; format: functional; details: NCI-H522, 48 h; summary of the method: as §1
[4] = Growth inhibition of human COLO205 cells after 48 hrs by sulforhodamine B assay; format: functional; details: COLO 205, 48 h; summary of the method: as §1
HCT-116 = test: Growth inhibition of human HCT116 cells after 48 hrs by sulforhodamine B assay; format: functional; details: HCT-116, 48 h; summary of the method: as §1
KM12 = test: Growth inhibition of human KM12 cells after 48 hrs by sulforhodamine B assay; format: functional; details: KM12, 48 h; summary of the method: as §1
[5] = Growth inhibition of human SF295 cells after 48 hrs by sulforhodamine B assay; format: functional; details: SF-295, 48 h
SNB-75 = test: Growth inhibition of human SNB75 cells after 48 hrs by sulforhodamine B assay; format: functional; details: SNB-75, 48 h
U-251 = test: Growth inhibition of human U251 cells after 48 hrs by sulforhodamine B assay; format: functional; details: U-251, 48 h
[6] = Growth inhibition of human LOXIMVI cells after 48 hrs by sulforhodamine B assay; format: functional; details: LOX IMVI; summary of the method: as §1
M14 = test: Growth inhibition of human M14 cells after 48 hrs by sulforhodamine B assay; format: functional; details: M14, 48 h; summary of the method: as §1
MDA-MB-435 = test: Growth inhibition of human MDA-MB-435 cells after 48 hrs by sulforhodamine B assay; format: functional; details: MDA-MB-435, 48 h; summary of the method: as §1
SK-MEL-5 = test: Growth inhibition of human SK-MEL-5 cells after 48 hrs by sulforhodamine B assay; format: functional; details: SK-MEL-5, 48 h
UACC-62 = test: Growth inhibition of human UACC62 cells after 48 hrs by sulforhodamine B assay; format: functional; details: UACC-62, 48 h
OVCAR-4 = test: Growth inhibition of human OVCAR4 cells after 48 hrs by sulforhodamine B assay; format: functional; details: OVCAR-4, 48 h; summary of the method: as §1
SK-OV-3 = test: Growth inhibition of human SKOV3 cells after 48 hrs by sulforhodamine B assay; format: functional; details: SK-OV-3, 48 h
ACHN = test: Growth inhibition of human ACHN cells after 48 hrs by sulforhodamine B assay; format: functional; summary of the method: as §1
CAKI-1 = test: Growth inhibition of human CAKI-1 cells after 48 hrs by sulforhodamine B assay; format: functional; details: CAKI-1, 48 h; summary of the method: as §1
[7] = Growth inhibition of human RXF393 cells after 48 hrs by sulforhodamine B assay; format: functional; details: RXF 393, 48 h
PC-3 = test: Growth inhibition of human PC3 cells after 48 hrs by sulforhodamine B assay; format: functional; details: PC-3, 48 h
MCF7 = test: Growth inhibition of human MCF7 cells after 48 hrs by sulforhodamine B assay; format: functional; details: MCF7, 48 h; summary of the method: as §1
[8] = Growth inhibition of human Hs 578T cells after 48 hrs by sulforhodamine B assay; format: functional; summary of the method: as §1
T47D = test: Growth inhibition of human T47D cells after 48 hrs by sulforhodamine B assay; format: functional
MDA-MB-468 = test: Growth inhibition of human MDA-MB-468 cells after 48 hrs by sulforhodamine B assay; format: functional; details: MDA-MB-468, 48 h; summary of the method: as §1
CCRF-CEM = test: Growth inhibition of human CCRF-CEM cells after 48 hrs by sulforhodamine B assay; format: functional; summary of the method: as §1
HOP-62 = test: Growth inhibition of human HOP62 cells after 48 hrs by sulforhodamine B assay; format: functional; details: HOP-62, 48 h; summary of the method: as §1
NCI-H226 = test: Growth inhibition of human NCI-H226 cells after 48 hrs by sulforhodamine B assay; format: functional; details: NCI-H226, 48 h; summary of the method: as §1
NCI-H322M = test: Growth inhibition of human NCI-H322M cells after 48 hrs by sulforhodamine B assay; format: functional; summary of the method: as §1
[9] = Growth inhibition of human HCC2998 cells after 48 hrs by sulforhodamine B assay; format: functional; details: HCC 2998, 48 h; summary of the method: as §1
HCT-15 = test: Growth inhibition of human HCT15 cells after 48 hrs by sulforhodamine B assay; format: functional; details: HCT-15, 48 h; summary of the method: as §1
HT-29 = test: Growth inhibition of human HT-29 cells after 48 hrs by sulforhodamine B assay; format: functional; details: HT-29, 48 h; summary of the method: as §1
SW-620 = test: Growth inhibition of human SW620 cells after 48 hrs by sulforhodamine B assay; format: functional; details: SW-620, 48 h
SF-268 = test: Growth inhibition of human SF268 cells after 48 hrs by sulforhodamine B assay; format: functional; details: SF-268, 48 h
[10] = Growth inhibition of human SF539 cells after 48 hrs by sulforhodamine B assay; format: functional; details: SF-539, 48 h
SNB-19 = test: Growth inhibition of human SNB19 cells after 48 hrs by sulforhodamine B assay; format: functional; details: SNB-19, 48 h
Malme-3M = test: Growth inhibition of human MALME-3M cells after 48 hrs by sulforhodamine B assay; format: functional; summary of the method: as §1
SK-MEL-2 = test: Growth inhibition of human SK-MEL-2 cells after 48 hrs by sulforhodamine B assay; format: functional; details: SK-MEL-2, 48 h
SK-MEL-28 = test: Growth inhibition of human SK-MEL-28 cells after 48 hrs by sulforhodamine B assay; format: functional; details: SK-MEL-28, 48 h
UACC-257 = test: Growth inhibition of human UACC257 cells after 48 hrs by sulforhodamine B assay; format: functional; details: UACC-257, 48 h
IGROV-1 = test: Growth inhibition of human IGROV1 cells after 48 hrs by sulforhodamine B assay; format: functional; details: IGROV-1, 48 h; summary of the method: as §1
OVCAR-3 = test: Growth inhibition of human OVCAR3 cells after 48 hrs by sulforhodamine B assay; format: functional; details: OVCAR-3, 48 h; summary of the method: as §1
OVCAR-8 = test: Growth inhibition of human OVCAR8 cells after 48 hrs by sulforhodamine B assay; format: functional; details: OVCAR-8, 48 h
[11] = Growth inhibition of human NCI-ADR-RES cells after 48 hrs by sulforhodamine B assay; format: functional; summary of the method: as §1
786-0 = test: Growth inhibition of human 786-0 cells after 48 hrs by sulforhodamine B assay; format: functional; details: 786-0, 48 h; summary of the method: as §1
A498 = test: Growth inhibition of human A498 cells after 48 hrs by sulforhodamine B assay; format: functional; details: A498, 48 h; summary of the method: as §1
SN12C = test: Growth inhibition of human SN12C cells after 48 hrs by sulforhodamine B assay; format: functional
TK-10 = test: Growth inhibition of human TK10 cells after 48 hrs by sulforhodamine B assay; format: functional; details: TK-10, 48 h
UO-31 = test: Growth inhibition of human UO31 cells after 48 hrs by sulforhodamine B assay; format: functional; details: UO-31, 48 h
DU-145 = test: Growth inhibition of human DU145 cells after 48 hrs by sulforhodamine B assay; format: functional; details: DU-145, 48 h; summary of the method: as §1
MDA-MB-231 = test: Growth inhibition of human MDA-MB-231 cells after 48 hrs by sulforhodamine B assay; format: functional; details: MDA-MB-231, 48 h; summary of the method: as §1
[12] = Growth inhibition of human BT549 cells after 48 hrs by sulforhodamine B assay; format: functional; details: BT-549, 48 h; summary of the method: as §1

O=C(/C(=C\c1c(-c2ccccc2)[nH]c2ccccc12)S(=O)(=O)c1ccccc1)c1ccccc1
EC50 (MT4): 3 µM
GI50 (HL-60(TB)): 5 µM
GI50 (K562): 6.5 µM
GI50 [1]: 7.6 µM
GI50 (SR): 9.9 µM
GI50 (A549): 35 µM
GI50 [2]: 4.6 µM
GI50 [3]: 5 µM
GI50 (NCI-H23): 9.6 µM
GI50 (NCI-H460): 5.9 µM
GI50 (NCI-H522): 91.8 µM
GI50 [4]: 7.8 µM
GI50 (HCT-116): 4.9 µM
GI50 (KM12): 5.1 µM
GI50 [5]: 3.5 µM
GI50 (SNB-75): 10.1 µM
GI50 (U-251): 8.6 µM
GI50 [6]: 74.7 µM
GI50 (M14): 15.6 µM
GI50 (MDA-MB-435): 3.9 µM
GI50 (SK-MEL-5): 9 µM
GI50 (UACC-62): 9 µM
GI50 (OVCAR-4): 6.6 µM
GI50 (SK-OV-3): 7.6 µM
GI50 (ACHN): 6.7 µM
GI50 (CAKI-1): 3.1 µM
GI50 [7]: 97.1 µM
GI50 (PC-3): 5 µM
GI50 (MCF7): 5 µM
GI50 [8]: 39.5 µM
GI50 (T47D): 3.4 µM
GI50 (MDA-MB-468): 4.2 µM

N#C/C(=C\c1c(-c2ccccc2)[nH]c2ccccc12)C(=O)c1ccccc1
EC50 (MT4): 0.5 µM
GI50 (CCRF-CEM): 7.3 µM
GI50 [1]: 2.4 µM
GI50 (A549): 7.6 µM
GI50 [2]: 10 µM
GI50 (HOP-62): 16.3 µM
GI50 [3]: 4.5 µM
GI50 (NCI-H226): 6.8 µM
GI50 (NCI-H23): 16 µM
GI50 (NCI-H322M): 3.8 µM
GI50 (NCI-H460): 4.5 µM
GI50 (NCI-H522): 4 µM
GI50 [4]: 5 µM
GI50 [9]: 14.5 µM
GI50 (HCT-116): 5.3 µM
GI50 (HCT-15): 3.5 µM
GI50 (HT-29): 3.4 µM
GI50 (KM12): 2 µM
GI50 (SW-620): 3 µM
GI50 (SF-268): 5.7 µM
GI50 [5]: 3 µM
GI50 [10]: 6 µM
GI50 (SNB-19): 16.8 µM
GI50 (SNB-75): 3.2 µM
GI50 (U-251): 4.7 µM
GI50 [6]: 7.4 µM
GI50 (Malme-3M): 12.3 µM
GI50 (M14): 4.8 µM
GI50 (MDA-MB-435): 0.37 µM
GI50 (SK-MEL-2): 35.2 µM
GI50 (SK-MEL-28): 12 µM
GI50 (UACC-257): 10.9 µM
GI50 (UACC-62): 3.6 µM
GI50 (IGROV-1): 2.5 µM
GI50 (OVCAR-3): 2.4 µM
GI50 (OVCAR-4): 65.3 µM
GI50 (OVCAR-8): 2.2 µM
GI50 [11]: 3.1 µM
GI50 (SK-OV-3): 15.2 µM
GI50 (786-0): 16.5 µM
GI50 (A498): 15.3 µM
GI50 (ACHN): 7.2 µM
GI50 (CAKI-1): 2.5 µM
GI50 [7]: 9.6 µM
GI50 (SN12C): 5.7 µM
GI50 (TK-10): 11.1 µM
GI50 (UO-31): 30.5 µM
GI50 (PC-3): 3.5 µM
GI50 (DU-145): 5.2 µM
GI50 (MCF7): 4 µM
GI50 (MDA-MB-231): 13.2 µM
GI50 [8]: 6.3 µM
GI50 [12]: 3 µM
GI50 (T47D): 5.3 µM
GI50 (MDA-MB-468): 5.6 µM
